Values after ≈ are worked out from the molar mass of the structure shown. Active and inactive are the calls of the source. No cut-off for these calls is given here.
Columns and labels:
Staphylococcus aureus [1] = experiment: Ratio of MBC to MIC against methicillin-susceptible Staphylococcus aureus ATCC 25923; format: functional
How it was run: (§1)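 For MBC, 5 μL from each well was spotted on agar and incubated overnight; MBC is the lowest concentration with no visible growth. Ratio taken as MBC over MIC.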

Staphylococcus aureus [2] = experiment: Induction of membrane permeabilization in methicillin-susceptible Staphylococcus aureus ATCC 25923 assessed as cell viability at 1 to 5 times of MIC incubated for 5 mins by SYTO9 and PI staining based fluorescence assay; format: functional, organism-based
How it was run: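 S. aureus […] was grown to OD600 0.4 in LB, washed with PBS and resuspended in 100 mM potassium phosphate pH 7.0 with 5 mM MgSO4. […] Controls were DMSO 5% and nisin 25 μg/mL. SYTO 9/propidium iodide staining ran 15 min at r.t. in the dark, and the green/red ratio (ex 485; em 535/595 nm) was read. Data are mean ± SEM, n = 3.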

Staphylococcus aureus [3] = experiment: Antibacterial activity against methicillin-susceptible Staphylococcus aureus ATCC 25923 in presence of 5% v/v serum; format: functional
Staphylococcus aureus [4] = experiment: Antibacterial activity against methicillin-susceptible Staphylococcus aureus ATCC 25923 assessed as delayed bacterial proliferation at 0.25 times of MIC for 10 hrs; format: functional, organism-based
Staphylococcus aureus [5] = experiment: Antibacterial activity against vancomycin-intermediate resistant Staphylococcus aureus Mu50 ATCC 700699 assessed as bacterial growth inhibition by measuring fold increase in MIC between 5 to 7 passages by broth dilution method; format: functional
Staphylococcus aureus [6] = experiment: Antibacterial activity against methicillin-susceptible Staphylococcus aureus ATCC 25923 assessed as delayed bacterial proliferation at 0.5 times of MIC for 15 hrs; format: functional, organism-based
Staphylococcus aureus [7] = experiment: Disruption of membrane potential in Staphylococcus aureus at 3 to 30 uM by DiOC2(3) probe based flow cytometric analysis; format: functional, organism-based; details: dose 3-30 µM, TDE = time-dependent effect
How it was run: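 An overnight S. aureus culture was diluted 1:100 in LB, shaken 2 h at 37 °C, then diluted to a final 1:200. Cells were treated with 3–30 μM, DMSO 2% vehicle or CCCP at 37 °C with shaking. At 15 and 30 min, samples were stained 20 min with DiOC2(3). Flow cytometry used ex 488 nm, green 530/30 and red 585/42, reported as red/green ratio (mean ± SEM).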

Staphylococcus aureus [8] = experiment: Bacteriostatic activity against methicillin-susceptible Staphylococcus aureus ATCC 25923 assessed as reduction in bacterial metabolism at 0.25 to 1 times of MIC incubated for 1 hr by C12-resazurin dye based fluorescence assay; format: functional, organism-based
Staphylococcus aureus [9] = experiment: Ration of MBC to MIC against Vancomycin-resistant Staphylococcus aureus HIP11714; format: functional; how it was run: as §1
Staphylococcus aureus [10] = experiment: Antibacterial activity against vancomycin-intermediate resistant Staphylococcus aureus Mu50 ATCC 700699 assessed as zone of inhibition by disc diffusion method; format: functional
Staphylococcus aureus [11] = experiment: Ratio of MBC to MIC against methicillin-resistant Staphylococcus aureus ATCC 43300; format: functional; how it was run: as §1
Staphylococcus aureus [12] = experiment: Bacteriostatic activity against methicillin-susceptible Staphylococcus aureus ATCC 25923 assessed as reduction in glucose metabolism measured at 0.5 hr interval for 15 hrs by phenol red based microplate reader assay; format: functional, organism-based
How it was run: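 Glucose acidification: an OD600 1.0 suspension of S. aureus […] in HBSS was mixed with phenol red (70 μM stock) and test agent added from a 2 mM stock. Controls were DMSO vehicle and water. OD560 was read every 0.5 h for 15 h at 37 °C.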

Staphylococcus aureus [13] = experiment: Antibacterial activity against heterogeneous vancomycin-intermediate Staphylococcus aureus Mu3 ATCC 700698 assessed as inhibition of bacterial growth between 2 and 4 passages at 0.5 times of MIC incubated for 20 hrs by resistant development assay; format: functional, organism-based
How it was run: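 Serial passage with hVISA Mu3, VISA and VRSA strains grown at 0.5× MIC of agent (± equimolar vancomycin). […] MIC was read visually at each passage.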

Staphylococcus aureus [14] = experiment: Antibacterial activity against methicillin-resistant Staphylococcus aureus ATCC 43300 assessed as bacterial growth inhibition incubated for 20 hrs by broth dilution method; format: functional
How it was run: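 Broth microdilution: 0.5 McFarland suspension from an overnight culture, diluted 1:100 in cation-adjusted Mueller Hinton broth (CAMHB), given serial dilutions of test agent for 20 h at 37 °C. MIC is the lowest concentration with no visible growth.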

Bacillus anthracis = experiment: Antibacterial activity against Bacillus anthracis Sterne 34F2 assessed as zone of inhibition by disc diffusion method; format: functional
Escherichia coli = experiment: Antibacterial activity against beta-lactam resistant Escherichia coli BAA 2326 assessed as zone of inhibition by disc diffusion method; format: functional
Staphylococcus aureus [15] = experiment: Induction of intracellular oxidant species generation in Staphylococcus aureus ATCC 25923 after 1 hr by colorimetric based NBT assay; format: functional, organism-based
How it was run: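 Cells at OD600 1.5 in HBSS mixed with 1 mg/mL aqueous NBT and agent (added from 2 mM stock) or DMSO/water, shaken for 1 h at 37 °C. Stopped with 0.1 M HCl and centrifuged; pellet formazan solubilized in DMSO/KOH/HBSS and read at OD560.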

Acinetobacter baumannii [16] = experiment: Antibacterial activity against multidrug-resistant Acinetobacter baumannii BAA 1605 assessed as zone of inhibition by disc diffusion method; format: functional
Staphylococcus aureus [17] = experiment: Antibacterial activity against vancomycin-resistant Staphylococcus aureus HIP11714 assessed as inhibition of bacterial growth measured between 2 and 4 passages at 0.5 times of MIC incubated for 20 hrs by resistant development assay; format: functional, organism-based
Staphylococcus aureus [18] = experiment: Bactericidal activity against methicillin-resistant Staphylococcus aureus ATCC 43300 assessed as bacterial killing incubated for over night; format: functional; how it was run: as §1
Acinetobacter baumannii [19] = experiment: Antibacterial activity against Acinetobacter baumannii ATCC 19606 assessed as zone of inhibition by disc diffusion method; format: functional
Staphylococcus aureus [20] = experiment: Antibacterial activity against vancomycin-resistant Staphylococcus aureus HIP11714 assessed as bacterial growth inhibition by measuring fold increase in MIC between 5 to 7 passages by broth dilution method; format: functional
MDA-MB-231 = experiment: Cytotoxicity against human MDA-MB-231 cells assessed as reduction in cell viability after 72 hrs by MTT assay; format: cell-based; details: MDA-MB-231, 72 h
How it was run: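 MTT viability: MDA-MB-231 and HepG2 cells (kept in DMEM with 10% FBS) were seeded at 5000/well and allowed to adhere overnight. They were exposed to 0.001–100 μM for 72 h, then given MTT 1 mg/mL in PBS pH 7.4 for 2 h. Formazan was dissolved in DMSO and A570 read. IC50 was taken from dose-response curves.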

Staphylococcus aureus [21] = experiment: Ratio of MBC to MIC against heterogeneous vancomycin-intermediate Staphylococcus aureus Mu3 ATCC 700698; format: functional; how it was run: as §1
Staphylococcus aureus [22] = experiment: Synergistic antibacterial activity against methicillin-resistant Staphylococcus aureus ATCC 43300 in presence of vancomycin by disc diffusion method; format: functional, organism-based
Enterococcus faecium = experiment: Antibacterial activity against vancomycin-resistant Enterococcus faecium ATCC 700221 assessed as zone of inhibition by disc diffusion method; format: functional
Staphylococcus aureus [23] = experiment: Antibacterial activity against methicillin-susceptible Staphylococcus aureus ATCC 25923 assessed as inhibition of bacterial growth at 1 to 2 times of MIC after 20 hrs; format: functional, organism-based
Pseudomonas aeruginosa = experiment: Antibacterial activity against Pseudomonas aeruginosa ATCC 15422 assessed as zone of inhibition by disc diffusion method; format: functional

`CCCCCCCCSSc1ccccn1` was tested, and the Ratio (Staphylococcus aureus [1]) was greater than 4, the Activity (Staphylococcus aureus [2]) was “inactive” and the MIC (Staphylococcus aureus [3]) was 25 µM. The Activity (Staphylococcus aureus [4]) was “Active”, the “fold change (FC)” value (Staphylococcus aureus [5]) was greater than 2 and the Activity (Staphylococcus aureus [6]) was “Active”. For the same compound, the Activity (Staphylococcus aureus [7]) was “Tde”, the Activity (Staphylococcus aureus [8]) was “Active” and the Ratio (Staphylococcus aureus [9]) was greater than 8. The “diameter of the inhibition zone (DIZ)” value (Staphylococcus aureus [10]) was 43 mm, the Ratio (Staphylococcus aureus [11]) was greater than 8 and the Activity (Staphylococcus aureus [12]) was “Active”. For the same compound, the Activity (Staphylococcus aureus [13]) was “Active”, the MIC (Staphylococcus aureus [14]) was 6.25 µM (≈ 1.6 µg/mL) and the “diameter of the inhibition zone (DIZ)” value (Bacillus anthracis) was 48 mm. For the same compound, the “diameter of the inhibition zone (DIZ)” value (Escherichia coli) was 0 mm, the Activity (Staphylococcus aureus [15]) was “Active” and the “diameter of the inhibition zone (DIZ)” value (Acinetobacter baumannii [16]) was 0 mm. The Activity (Staphylococcus aureus [17]) was “Active”, the MBC (Staphylococcus aureus [18]) was greater than 50 µM and the “diameter of the inhibition zone (DIZ)” value (Acinetobacter baumannii [19]) was 0 mm. The “fold change (FC)” value (Staphylococcus aureus [20]) was greater than 2, the IC50 (MDA-MB-231) was 74.9 µM and the Ratio (Staphylococcus aureus [21]) was greater than 4. For the same compound, the Activity (Staphylococcus aureus [22]) was “Active”, the “diameter of the inhibition zone (DIZ)” value (Enterococcus faecium) was 12 mm and the Activity (Staphylococcus aureus [23]) was “Active”. The “diameter of the inhibition zone (DIZ)” value (Pseudomonas aeruginosa) was 0 mm.

Source: ChEMBL document CHEMBL4715813, “Allicin-inspired pyridyl disulfides as antimicrobial agents for multidrug-resistant Staphylococcus aureus” (Eur J Med Chem, 2018)
